In ChEMBL document CHEMBL4431385, “Substituted tetracyclic indole core derivatives of HCV NS5A inhibitor MK-8742” (Bioorg Med Chem Lett, 2016):
Positions count from the first letter of the chain named.

How the values were obtained:
[1] = molecular target: T1, Nonstructural protein 5A (Hepatitis C virus) (UniProt Q5L478); assay: Inhibition of HCV GT1a NS5A assessed as suppression of replicon RNA level by real-time PCR analysis; conditions: Hepatitis C virus subtype 1a
T1 sequence (whole entry): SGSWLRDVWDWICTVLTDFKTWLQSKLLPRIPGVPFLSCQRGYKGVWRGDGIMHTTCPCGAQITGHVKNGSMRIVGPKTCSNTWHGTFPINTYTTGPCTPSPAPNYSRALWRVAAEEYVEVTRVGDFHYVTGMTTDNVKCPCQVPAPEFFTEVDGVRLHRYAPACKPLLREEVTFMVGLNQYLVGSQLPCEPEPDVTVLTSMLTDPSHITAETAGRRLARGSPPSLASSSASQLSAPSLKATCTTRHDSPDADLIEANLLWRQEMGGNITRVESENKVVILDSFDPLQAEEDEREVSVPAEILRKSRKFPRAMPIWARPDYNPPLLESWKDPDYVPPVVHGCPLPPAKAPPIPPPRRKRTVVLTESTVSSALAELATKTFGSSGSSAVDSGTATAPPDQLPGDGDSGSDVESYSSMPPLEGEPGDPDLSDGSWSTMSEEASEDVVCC

[2] = molecular target: T1, Nonstructural protein 5A (Hepatitis C virus); assay: Inhibition of HCV GT1b NS5A assessed as suppression of replicon RNA level by real-time PCR analysis; conditions: Hepatitis C virus subtype 1b
[3] = molecular target: T1, Nonstructural protein 5A (Hepatitis C virus); assay: Inhibition of HCV GT2b NS5A assessed as suppression of replicon RNA level by real-time PCR analysis; conditions: Hepatitis C virus subtype 2b
Summary of the method: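 GT2b replicon, which carries the naturally occurring NS5A 31M resistance-associated variant; potency given as EC90 in nM.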

[4] = molecular target: T1, Nonstructural protein 5A (Hepatitis C virus); assay: Inhibition of HCV GT3a NS5A assessed as suppression of replicon RNA level by real-time PCR analysis; conditions: Hepatitis C virus subtype 3a
[5] = tested on: T2, Nonstructural protein 5A (Hepatitis C virus), Q5L478 [Y93H]; assay: Inhibition of HCV GT1a NS5A Y93H mutant assessed as suppression of replicon RNA level by real-time PCR analysis; conditions: Hepatitis C virus subtype 1a
T2 sequence (whole entry): T1 sequence (whole entry) with Y93H

[6] = tested on: Nonstructural protein 5A (Hepatitis C virus), Q5L478 [UNDEFINED MUTATION]; assay: Inhibition of HCV GT1a NS5A L31V mutant assessed as suppression of replicon RNA level by real-time PCR analysis; conditions: Hepatitis C virus subtype 1a
[7] = molecular target: T1, Nonstructural protein 5A (Hepatitis C virus); assay: Inhibition of HCV GT2a NS5A assessed as suppression of replicon RNA level by real-time PCR analysis; conditions: Hepatitis C virus subtype 2a
[8] = molecular target: T1, Nonstructural protein 5A (Hepatitis C virus); assay: Inhibition of HCV GT4a NS5A assessed as suppression of replicon RNA level by real-time PCR analysis; conditions: Hepatitis C virus subtype 4a

`COC(=O)N[C@H](C(=O)N1CCC[C@H]1c1ncc(-c2ccc3c(c2)cc2n3C(c3cccc(OC)c3)Oc3cc(-c4cnc([C@@H]5C[C@@H](F)CN5C(=O)[C@@H](NC(=O)OC)C(C)C)[nH]4)cc(F)c3-2)[nH]1)C(C)C` (stereo partly drawn) showed an EC90 [1] of 0.002 nM, an EC90 [2] of 0.007 nM and an EC90 [3] of 19 nM. For the same molecule, the EC90 [4] was 0.1 nM, the EC90 [5] was 0.6 nM and the EC90 [6] was 0.3 nM.

`COC(=O)N[C@H](C(=O)N1C[C@H](F)C[C@H]1c1ncc(-c2cc(F)c3c(c2)OC(c2cccc(OC(F)(F)F)c2)n2c-3cc3cc(-c4cnc([C@@H]5C[C@@H](F)CN5C(=O)[C@@H](NC(=O)OC)C(C)C)[nH]4)ccc32)[nH]1)C(C)C` (stereo partly drawn) gave an EC90 [1] of 0.006 nM, an EC90 [2] of 0.005 nM and an EC90 [3] of 52 nM. The EC90 [5] was 0.2 nM and the EC90 [6] was 7 nM.

`COC(=O)N[C@H](C(=O)N1CCC[C@H]1c1ncc(-c2ccc3c(c2)cc2n3[C@H](c3ccccc3)Oc3c-2ccc(-c2cnc([C@@H]4CCCN4C(=O)[C@@H](NC(=O)OC)C(C)C)[nH]2)c3F)[nH]1)C(C)C` gave an EC90 [1] of 0.04 nM, an EC90 [2] of 0.003 nM and an EC90 [7] of 0.4 nM. For the same molecule, the EC90 [3] was over 100 nM, the EC90 [4] was over 10 nM and the EC90 [8] was 1 nM. The EC90 [5] was over 100 nM and the EC90 [6] was 36 nM.

For `COC(=O)N[C@H](C(=O)N1CCC[C@H]1c1ncc(-c2ccc3c(c2)cc2n3C(c3ccccc3)Oc3cc(-c4cnc([C@@H]5C[C@@H](F)CN5C(=O)[C@@H](NC(=O)OC)C(C)C)[nH]4)cc(F)c3-2)[nH]1)C(C)C` (mixture of isomers), the EC90 [1] was 0.004 nM, the EC90 [2] was 0.003 nM and the EC90 [7] was 0.04 nM. It also gave an EC90 [3] of 16 nM, an EC90 [4] of 0.1 nM and an EC90 [8] of 0.07 nM. The EC90 [5] was 1 nM and the EC90 [6] was 2 nM.

For `COC(=O)N[C@H](C(=O)N1CCC[C@H]1c1ncc(-c2ccc3c(c2)OCn2c-3cc3c(F)c(-c4cnc([C@@H]5CCCN5C(=O)[C@@H](NC(=O)OC)C(C)C)[nH]4)ccc32)[nH]1)C(C)C`, the EC90 [1] was over 0.8 nM and the EC90 [2] was over 0.5 nM.

Work on `COC(=O)N[C@H](C(=O)N1CCC[C@H]1c1ncc(-c2ccc3c(c2)OCn2c-3cc3cc(-c4cnc([C@@H]5CCCN5C(=O)[C@@H](NC(=O)OC)C(C)C)[nH]4)ccc32)[nH]1)C(C)C` yielded an EC90 [1] of 0.02 nM, an EC90 [2] of 0.02 nM and an EC90 [7] of 0.02 nM. For the same molecule, the EC90 [3] was 76 nM, the EC90 [4] was 1 nM and the EC90 [8] was 0.2 nM. For the same molecule, the EC90 [5] was 100 nM and the EC90 [6] was 7 nM.

For `COC(=O)N[C@H](C(=O)N1CCC[C@H]1c1nc(-c2ccc3c(c2)O[C@@H](c2ccccc2)n2c-3cc3cc(-c4c[nH]c([C@@H]5CCCN5C(=O)[C@@H](NC(=O)OC)C(C)C)n4)ccc32)c[nH]1)C(C)C`, the EC90 [7] was 0.019 nM, the EC90 [4] was 0.12 nM and the EC90 [8] was 0.016 nM.

`COC(=O)N[C@H](C(=O)N1C[C@H](F)C[C@H]1c1ncc(-c2cc(F)c3c(c2)OC(c2cccc(OC)c2)n2c-3cc3cc(-c4cnc([C@@H]5C[C@@H](F)CN5C(=O)[C@@H](NC(=O)OC)C(C)C)[nH]4)ccc32)[nH]1)C(C)C` (stereo partly drawn) was tested, and the EC90 [1] was 0.006 nM, the EC90 [2] was 0.007 nM and the EC90 [3] was 39 nM. For the same molecule, the EC90 [5] was 0.07 nM and the EC90 [6] was 2 nM.

`COC(=O)N[C@H](C(=O)N1CCC[C@H]1c1ncc(-c2ccc3c(c2)cc2n3[C@H](c3ccccc3)Oc3cc(-c4cnc([C@@H]5CCCN5C(=O)[C@@H](NC(=O)OC)C(C)C)[nH]4)c(F)cc3-2)[nH]1)C(C)C` showed an EC90 [1] of 0.003 nM, an EC90 [2] of 0.003 nM and an EC90 [7] of 0.003 nM. It also gave an EC90 [3] of over 100 nM, an EC90 [4] of 1 nM and an EC90 [8] of 0.02 nM. It also gave an EC90 [5] of 62 nM and an EC90 [6] of 1 nM.

In the case of `COC(=O)N[C@H](C(=O)N1CCC[C@H]1c1ncc(-c2ccc3c(c2)OC(c2cc(OC)cc(OC)c2)n2c-3cc3cc(-c4cnc([C@@H]5CCCN5C(=O)[C@@H](NC(=O)OC)C(C)C)[nH]4)ccc32)[nH]1)C(C)C` (stereo partly drawn), the EC90 [1] is reported as 0.004 nM, the EC90 [3] is reported as 11 nM and the EC90 [4] is reported as 0.08 nM. The EC90 [5] was 8 nM and the EC90 [6] was 0.3 nM.

For `COC(=O)N[C@H](C(=O)N1CCC[C@H]1c1ncc(-c2ccc3c(c2)OC(c2ccccc2)n2c-3c(F)c3cc(-c4cnc([C@@H]5C[C@@H](F)CN5C(=O)[C@@H](NC(=O)OC)C(C)C)[nH]4)ccc32)[nH]1)C(C)C` (mixture of isomers), the EC90 [1] was 0.005 nM, the EC90 [2] was 0.003 nM and the EC90 [7] was 0.03 nM. For the same molecule, the EC90 [4] was 2 nM, the EC90 [8] was 0.1 nM and the EC90 [5] was 2 nM. It also gave an EC90 [6] of 2 nM.

`COC(=O)N[C@H](C(=O)N1CCC[C@H]1c1ncc(-c2cc3c(c(C4CC4)c2)-c2cc4cc(-c5cnc([C@@H]6CCCN6C(=O)[C@@H](NC(=O)OC)C(C)C)[nH]5)ccc4n2CO3)[nH]1)C(C)C` was tested, and the EC90 [1] was 0.7 nM, the EC90 [3] was 454 nM and the EC90 [4] was 74 nM. The EC90 [5] was 890 nM and the EC90 [6] was 0.7 nM.

Work on `COC(=O)N[C@H](C(=O)N1C[C@H](F)C[C@H]1c1ncc(-c2cc(F)c3c(c2)OC(c2cccc(O[C@@H]4CCOC4)c2)n2c-3cc3cc(-c4cnc([C@@H]5C[C@@H](F)CN5C(=O)[C@@H](NC(=O)OC)C(C)C)[nH]4)ccc32)[nH]1)C(C)C` (mixture of isomers) yielded an EC90 [1] of 0.04 nM, an EC90 [3] of 2 nM and an EC90 [4] of 2 nM. It also gave an EC90 [5] of 1 nM and an EC90 [6] of 7 nM.

Work on `COC(=O)N[C@H](C(=O)N1CCC[C@H]1c1ncc(-c2ccc3c(c2)OCn2c-3c(Cc3ccccc3)c3cc(-c4cnc([C@@H]5CCCN5C(=O)[C@@H](NC(=O)OC)C(C)C)[nH]4)ccc32)[nH]1)C(C)C` yielded an EC90 [1] of 0.1 nM, an EC90 [2] of 0.01 nM and an EC90 [3] of 28 nM. For the same molecule, the EC90 [5] was 187 nM and the EC90 [6] was 9 nM.

Molecule `COC(=O)N[C@H](C(=O)N1CCC[C@H]1c1ncc(-c2ccc3c(c2)cc2n3C(c3cccc(OC(F)F)c3)Oc3cc(-c4cnc([C@@H]5C[C@@H](F)CN5C(=O)[C@@H](NC(=O)OC)C(C)C)[nH]4)cc(F)c3-2)[nH]1)C(C)C` (stereo partly drawn) has an EC90 [1] of 0.002 nM, an EC90 [3] of 22 nM and an EC90 [4] of 0.2 nM. For the same molecule, the EC90 [5] was 0.3 nM and the EC90 [6] was 0.7 nM.

`COC(=O)N[C@H](C(=O)N1CCC[C@H]1c1ncc(-c2ccc3c(c2)cc2n3C(c3ccc(OC(F)(F)F)cc3)Oc3cc(-c4cnc([C@@H]5C[C@@H](F)CN5C(=O)[C@@H](NC(=O)OC)C(C)C)[nH]4)cc(F)c3-2)[nH]1)C(C)C` (stereo partly drawn) gave an EC90 [1] of 0.03 nM, an EC90 [2] of 0.008 nM and an EC90 [3] of 13 nM. The EC90 [5] was 0.3 nM.

Molecule `CCCCOc1cccc(C2Oc3cc(-c4cnc([C@@H]5C[C@@H](F)CN5C(=O)[C@@H](NC(=O)OC)C(C)C)[nH]4)cc(F)c3-c3cc4cc(-c5cnc([C@@H]6C[C@@H](F)CN6C(=O)[C@@H](NC(=O)OC)C(C)C)[nH]5)ccc4n32)c1` (stereo partly drawn) has an EC90 [2] of 0.008 nM, an EC90 [3] of 126 nM and an EC90 [5] of 0.1 nM. It also gave an EC90 [6] of 4 nM.

`CCOc1cccc(C2Oc3cc(-c4cnc([C@@H]5C[C@@H](F)CN5C(=O)[C@@H](NC(=O)OC)C(C)C)[nH]4)cc(F)c3-c3cc4cc(-c5cnc([C@@H]6C[C@@H](F)CN6C(=O)[C@@H](NC(=O)OC)C(C)C)[nH]5)ccc4n32)c1` (stereo partly drawn) was tested, and the EC90 [1] was 0.01 nM, the EC90 [3] was 69 nM and the EC90 [4] was 0.6 nM. For the same molecule, the EC90 [5] was 0.2 nM and the EC90 [6] was 3 nM.

`COC(=O)N[C@H](C(=O)N1CCC[C@H]1c1ncc(-c2cc(F)c3c(c2)OC(c2cccc(OC(C)C)c2)n2c-3cc3cc(-c4cnc([C@@H]5CCCN5C(=O)[C@@H](NC(=O)OC)C(C)C)[nH]4)ccc32)[nH]1)C(C)C` (stereo partly drawn) was tested, and the EC90 [1] was 0.01 nM, the EC90 [3] was 18 nM and the EC90 [4] was 0.05 nM. For the same molecule, the EC90 [5] was 6 nM and the EC90 [6] was 0.2 nM.

`COC(=O)N[C@H](C(=O)N1C[C@H](F)C[C@H]1c1ncc(-c2cc(F)c3c(c2)OC(c2cccc(OC(C)C)c2)n2c-3cc3cc(-c4cnc([C@@H]5C[C@@H](F)CN5C(=O)[C@@H](NC(=O)OC)C(C)C)[nH]4)ccc32)[nH]1)C(C)C` (stereo partly drawn) gave an EC90 [1] of 0.01 nM, an EC90 [3] of 122 nM and an EC90 [4] of 1 nM. For the same molecule, the EC90 [5] was 0.1 nM and the EC90 [6] was 4 nM.
